From ChEMBL document CHEMBL1240463, “Synthesis and biological evaluation of (+)-labdadienedial, derivatives and precursors from (+)-sclareolide” (Eur J Med Chem, 2010)
In brackets after ≈: the same amount, converted by molar mass. Activity calls are given as the source filed them. No cut-off for these calls is given here.

Tests used:
[1] = tested on: Vero; assay: Cytotoxicity against african green monkey Vero cells after 48 hrs by MTT assay; assay type: cell-based; settings: Chlorocebus sabaeus
In short: (§1)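 MTT colorimetric assay. HeLa (ATCC CCL-2) and Vero (ATCC CCL-81) cells were grown in MEM with 10% FBS at 37 °C, 5% CO2, then seeded at 1.5×10^4 (HeLa) or 1.25×10^4 (Vero) cells/well. Compound dilutions were added after 24 h and incubated 48 h more. Cell controls had 0.05% DMSO; vincristine was the reference. IC50 came from linear-regression dose-effect curves, mean ± S.E.M. of at least four dilutions in quadruplicate.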

[2] = tested on: HeLa; assay: Cytotoxicity against human HeLa cells after 48 hrs by MTT assay; assay type: functional, cell-based; in short: as §1
[3] = tested on: Vero; assay: Selectivity index, ratio of IC50 for green monkey Vero cells over IC50 for human HeLa cells; assay type: functional
In short: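 Selectivity index is the Vero IC50 divided by the HeLa IC50. Both IC50s come from the 48 h MTT assay, each from linear-regression dose-effect curves.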

[4] = tested on: P388; assay: Cytotoxicity against mouse P388 cells; assay type: functional, cell-based
[5] = tested on: B16; assay: Cytotoxicity against mouse B16 cells; assay type: functional, cell-based
[6] = tested on: SNU1; assay: Cytotoxicity against human SNU1 cells; assay type: functional, cell-based
[7] = tested on: KB; assay: Cytotoxicity against human KB cells; assay type: functional; settings: read-out: ED50 (the source's name)
[8] = tested on: Candida albicans; assay: Antifungal activity against Candida albicans ATCC 10231 at 100 ug/mL after 24 hrs by AFSTEUCAST assay; assay type: functional, organism-based
[9] = tested on: Pichia kudriavzevii; assay: Antifungal activity against Candida krusei ATCC 6258 at 100 ug/mL after 24 hrs by AFSTEUCAST assay; assay type: functional, organism-based
[10] = tested on: Candida tropicalis; assay: Antifungal activity against Candida tropicalis CECT 11901 at 100 ug/mL after 24 hrs by AFSTEUCAST assay; assay type: functional, organism-based
[11] = tested on: Candida parapsilosis; assay: Antifungal activity against Candida parapsilosis ATCC 22019 at 100 ug/mL after 24 hrs by AFSTEUCAST assay; assay type: functional, organism-based
[12] = tested on: Candida parapsilosis; assay: Antifungal activity against Candida parapsilosis ATCC 22019 at 6.25 ug/mL after 24 hrs by AFSTEUCAST assay; assay type: functional, organism-based
[13] = tested on: Pichia kudriavzevii; assay: Antifungal activity against Candida krusei ATCC 6258 at 6.25 ug/mL after 24 hrs by AFSTEUCAST assay; assay type: functional, organism-based
[14] = tested on: Candida tropicalis; assay: Antifungal activity against Candida tropicalis CECT 11901 at 12.5 ug/mL after 24 hrs by AFSTEUCAST assay; assay type: functional, organism-based
[15] = tested on: Candida albicans; assay: Antifungal activity against Candida albicans ATCC 10231 at 12.5 ug/mL after 24 hrs by AFSTEUCAST assay; assay type: functional, organism-based
[16] = tested on: Human alphaherpesvirus 1; assay: Antiviral activity against HSV1 infected in Vero cells assessed reduction factor at 12.5 ug/ml after 36 hrs by end-point titration technique relative to control; assay type: functional
In short: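 HSV-1 (CDC) end-point titration on Vero cells. Two-fold compound dilutions were mixed with one infection dose of virus (TCID50/0.1 mL) for 0.5 h at 37 °C. The mixture was added to confluent monolayers and incubated 36 h at 37 °C, 5% CO2. Reduction factor is the virus titer without compound divided by the titer with compound.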

[17] = tested on: Fusarium oxysporum; assay: Antifungal activity against Fusarium oxysporum ATCC 48112 after 48 hrs by CLSI M38-A assay; settings: ATCC 48112, 48 h
[18] = tested on: Trichophyton rubrum; assay: Antifungal activity against Trichophyton rubrum ATCC 28188 after 6 days by CLSI M38-A assay; settings: ATCC 28188, 6 days
[19] = tested on: Aspergillus fumigatus; assay: Antifungal activity against Aspergillus fumigatus ATCC 204305 after 48 hrs by CLSI M38-A assay; settings: ATCC 204305, 48 h
[20] = tested on: Trichophyton mentagrophytes; assay: Antifungal activity against Trichophyton mentagrophytes ATCC 24198 after 6 days by CLSI M38-A assay; settings: ATCC 24198, 6 days
[21] = tested on: Aspergillus terreus; assay: Antifungal activity against Aspergillus terreus CDC 317 at 100 ug/mL after 48 hrs by CLSI M38-A assay
[22] = tested on: Aspergillus flavus; assay: Antifungal activity against Aspergillus flavus ATCC 204304 at 100 ug/mL after 48 hrs by CLSI M38-A assay

Row | Structure (SMILES) | MIC [17] [µg/mL] | MIC [18] [µg/mL] | MIC [19] [µg/mL] | MIC [20] [µg/mL] | IC50 [1] [µg/mL] | IC50 [2] [µg/mL] | Selectivity Index [3] | Activity [8] | Activity [9] | Activity [10] | Activity [11] | also measured
1 | C=C1CC[C@H]2C(C)(C)CCC[C@]2(C)[C@H]1C/C=C(\CO)CCO | > 100 | > 100 | > 100 | > 100 | 38 (≈ 124 µM) | 91 (≈ 297 µM) | 0.42 | inactive | inactive | inactive | inactive | –
2 | CN(C/C=C/C#CC(C)(C)C)Cc1cccc2ccccc12 [TERBINAFINE] | – | < 0.078 | – | 0.0312 (≈ 0.107 µM) | – | – | – | – | – | – | – | –
3 | CCC(C)n1ncn(-c2ccc(N3CCN(c4ccc(OCC5COC(Cn6cncn6)(c6ccc(Cl)cc6Cl)O5)cc4)CC3)cc2)c1=O (stereo not given) [ITRACONAZOLE] | – | – | 0.17 (≈ 0.241 µM) | – | – | – | – | – | – | – | – | –
4 | C=C1CC[C@H]2C(C)(C)CCC[C@]2(C)[C@H]1CC(=O)N(C)OC | > 100 | 50 (≈ 170 µM) | > 100 | 19.8 (≈ 67.5 µM) | 31.5 (≈ 107 µM) | 11.7 (≈ 39.9 µM) | 2.69 | inactive | inactive | inactive | inactive | –
5 | CC[C@]1(O)C[C@H]2CN(CCc3c([nH]c4ccccc34)[C@@](C(=O)OC)(c3cc4c(cc3OC)N(C=O)[C@H]3[C@@](O)(C(=O)OC)[C@H](OC(C)=O)[C@]5(CC)C=CCN6CC[C@]43[C@@H]65)C2)C1 [VINCRISTINE] | – | – | – | – | 1.1 (≈ 1.33 µM) | 0.05 (≈ 0.0606 µM) | 22 | – | – | – | – | –
6 | CON(C)C(=O)C[C@H]1[C@@]2(C)CCCC(C)(C)[C@@H]2CC[C@]1(C)O [WEINREB'S AMIDE] | > 100 | 50 (≈ 161 µM) | 50 (≈ 161 µM) | 39.7 (≈ 127 µM) | 82 (≈ 263 µM) | 66.8 (≈ 214 µM) | 1.23 | inactive | inactive | inactive | inactive | Activity [21]: inactive; Activity [22]: inactive
7 | C[C@@H]1[C@H](O)[C@@H](C)/C=C/C=C/C=C/C=C/C=C/C=C/C=C/[C@H](O[C@@H]2O[C@H](C)[C@@H](O)[C@H](N)[C@@H]2O)C[C@@H]2O[C@](O)(C[C@@H](O)C[C@@H](O)[C@H](O)CC[C@@H](O)C[C@@H](O)CC(=O)O[C@H]1C)C[C@H](O)[C@H]2C(=O)O [AMPHOTERICIN B] | – | – | 2 (≈ 2.16 µM) | – | – | – | – | – | – | – | – | –

Further lines, with some results ahead:

Row | MIC [17] [µg/mL] | MIC [18] [µg/mL] | MIC [19] [µg/mL] | MIC [20] [µg/mL] | Structure (SMILES) | IC50 [1] [µg/mL] | IC50 [2] [µg/mL] | Selectivity Index [3] | Activity [8] | Activity [9] | Activity [10] | Activity [11] | also measured
8 | 19.8 | 0.62 | 79.4 | 1.24 | C=C1CC[C@H]2C(C)(C)CCC[C@]2(C)[C@H]1C/C=C(\C=O)CC=O (mixture of isomers) [LABDADIENEDIAL] | 13.1 | 19.5 | 0.67 | Active | Active | Active | Active | IC50 [4]: 4.1 µg/mL; IC50 [5]: 41.2 µg/mL; IC50 [6]: 12 µg/mL; EC50 [7]: 40 µg/mL; Activity [12]: Active; Activity [13]: Active; Activity [14]: Active; Activity [15]: Active; Activity [16]: 100; Activity [21]: inactive; Activity [22]: inactive
9 | > 100 | > 100 | > 100 | > 100 | C=C1CC[C@H]2C(C)(C)CCC[C@]2(C)[C@H]1C/C=C(/CC(=O)OC)C(=O)OC | 33.7 (≈ 93 µM) | 14.5 (≈ 40 µM) | 2.32 | inactive | inactive | inactive | inactive | –
10 | > 100 | > 100 | > 100 | > 100 | C=C1CC[C@H]2C(C)(C)CCC[C@]2(C)[C@H]1C/C=C(/CC(=O)O)C(=O)O | 39 (≈ 117 µM) | 84.5 (≈ 253 µM) | 0.46 | inactive | inactive | inactive | inactive | –
11 | > 100 | 31.5 (≈ 134 µM) | > 100 | 31.5 (≈ 134 µM) | C=C1CCC2C(C)(C)CCC[C@]2(C)[C@H]1CC=O (stereo not given in full) | 10.7 (≈ 45.7 µM) | 2.6 (≈ 11.1 µM) | 4.11 | inactive | inactive | inactive | inactive | IC50 [4]: 0.16 µg/mL (≈ 0.683 µM); IC50 [5]: 30.8 µg/mL (≈ 131 µM); IC50 [6]: 3.9 µg/mL (≈ 16.6 µM)
